Calls of active or inactive are those of the source. No cut-off for these calls is given here.
How the values were obtained:
Adenosine receptor A2a [1] = molecular target: Adenosine receptor A2a (Rattus norvegicus, UniProt P30543); experiment: Displacement of [3H]-ZM 241385 from rat adenosine A2A receptor expressed in CHO cell membrane; format: cell membranes
Adenosine receptor A1 = molecular target: T1, Adenosine receptor A1 (Homo sapiens, UniProt P30542); experiment: Displacement of [3H]-DPCPX from human adenosine A1 receptor expressed in HEK293 cell membrane; format: cell membranes
T1 sequence (P30542 whole entry): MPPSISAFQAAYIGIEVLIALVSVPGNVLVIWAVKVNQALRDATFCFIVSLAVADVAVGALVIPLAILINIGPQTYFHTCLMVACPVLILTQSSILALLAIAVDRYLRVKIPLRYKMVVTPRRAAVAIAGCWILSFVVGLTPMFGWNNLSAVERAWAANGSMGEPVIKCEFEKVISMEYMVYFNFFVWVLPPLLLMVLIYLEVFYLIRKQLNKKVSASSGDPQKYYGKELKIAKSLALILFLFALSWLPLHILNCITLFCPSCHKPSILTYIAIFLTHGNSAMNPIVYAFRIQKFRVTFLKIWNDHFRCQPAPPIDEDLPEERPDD
In short: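 Flp-In HEK293 cell line stably expressing the human receptor, crude membranes used at 1–2 µg protein. Pre-incubated 30 min at room temperature with 10 µg/mL adenosine deaminase. Then incubated 90 min with 1.0 nM [3H]-DPCPX and graded competitor in 50 mM Tris-HCl pH 7.4, 1 mM EDTA, 10 mM MgCl2. Nonspecific binding defined with 1 µM DPCPX. Separated by filtration on GF/C, counted by scintillation. Ki from IC50 via Cheng-Prusoff. Mean of at least two runs.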

Homo sapiens = species on record: Homo sapiens; experiment: Selectivity ratio of Ki for human adenosine A1 receptor to Ki for human adenosine A2A receptor
In short: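 Stably transfected Flp-In HEK293 membranes with human A1 or A2A receptors (1–2 µg protein) were preincubated 30 min at room temp with adenosine deaminase. They were then incubated 90 min with competitor and 1.0 nM [3H]-DPCPX (A1) or 2.0 nM [3H]-ZM241385 (A2A). Nonspecific binding used 1 µM DPCPX or CGS15943. Filtration and scintillation counting followed. […] Ratio is A1 Ki/A2A Ki.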

Adenosine receptor A2a [2] = molecular target: Adenosine receptor A2a (Homo sapiens, UniProt P29274); experiment: Displacement of [3H]-ZM 241385 from human adenosine A2A receptor expressed in HEK293 cell membrane; format: cell membranes
[3] = molecular target: Voltage-gated inwardly rectifying potassium channel KCNH2 (Homo sapiens, UniProt Q12809); experiment: Inhibition of human ERG potassium current expressed in HEK293 cells by patch-clamp technique
[4] = Drug level in Wistar rat brain at 30 mg/kg, po after 2 hrs; format: ADME, organism-based; design: dose 30 mg/kg, route oral; conditions: read-out: Drug uptake
In short: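 Male Wistar rats, ∼220 g. Oral dose of 30 mg/kg in 5% cremophor in sterile water (5 mL/kg), with haloperidol 1.5 mg/kg ip 1 h before the bar test. Brain collected 2 h after dosing. Half-brain homogenates centrifuged, supernatant analysed by LC-MS/MS (positive ESI, MRM). Quantified against brain-matrix calibration standards by internal-standard peak-area ratio on a 1/x-weighted linear curve.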

Rattus norvegicus = experiment: Effect on haloperidol-induced catalepsy in Wistar rat at 30 mg/kg, po after 2 hrs; format: functional, organism-based; design: dose 30 mg/kg
In short: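 Male Wistar rats, ∼220 g, habituated 1 week, 24 per experiment. Oral dose of 30 mg/kg in 5% cremophor/sterile water (5 mL/kg) 2 h before testing, haloperidol 1.5 mg/kg ip 1 h before. Bar test: forepaws placed on 8.0 cm bar, three 30 s trials 3 min apart. Descent latency averaged per rat and compared with vehicle, p < 0.05.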

Cytochrome P450 3A4 = Cytochrome P450 3A4 (Homo sapiens, UniProt P08684); experiment: Inhibition of CYP3A4; format: ADME
Cytochrome P450 2D6 = Cytochrome P450 2D6 (Homo sapiens, UniProt P10635); experiment: Inhibition of CYP2D6; format: ADME
Chain of Cytochrome P450 2D6 (P10635 whole entry): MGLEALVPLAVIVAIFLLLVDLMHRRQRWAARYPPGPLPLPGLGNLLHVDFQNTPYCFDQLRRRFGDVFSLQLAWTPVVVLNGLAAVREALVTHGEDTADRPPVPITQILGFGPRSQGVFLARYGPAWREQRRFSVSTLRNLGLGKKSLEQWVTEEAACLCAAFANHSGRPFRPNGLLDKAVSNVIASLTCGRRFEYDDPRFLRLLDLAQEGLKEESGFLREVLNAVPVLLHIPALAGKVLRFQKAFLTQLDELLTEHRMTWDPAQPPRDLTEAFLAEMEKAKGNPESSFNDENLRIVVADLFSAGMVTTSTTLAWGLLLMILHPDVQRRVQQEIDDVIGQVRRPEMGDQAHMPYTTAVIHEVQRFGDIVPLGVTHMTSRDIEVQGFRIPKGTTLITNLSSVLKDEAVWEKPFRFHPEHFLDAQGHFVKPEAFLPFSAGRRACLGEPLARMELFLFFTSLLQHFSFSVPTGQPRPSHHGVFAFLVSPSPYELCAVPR

Chain of Adenosine receptor A2a (Homo sapiens, UniProt P29274) (P29274 whole entry): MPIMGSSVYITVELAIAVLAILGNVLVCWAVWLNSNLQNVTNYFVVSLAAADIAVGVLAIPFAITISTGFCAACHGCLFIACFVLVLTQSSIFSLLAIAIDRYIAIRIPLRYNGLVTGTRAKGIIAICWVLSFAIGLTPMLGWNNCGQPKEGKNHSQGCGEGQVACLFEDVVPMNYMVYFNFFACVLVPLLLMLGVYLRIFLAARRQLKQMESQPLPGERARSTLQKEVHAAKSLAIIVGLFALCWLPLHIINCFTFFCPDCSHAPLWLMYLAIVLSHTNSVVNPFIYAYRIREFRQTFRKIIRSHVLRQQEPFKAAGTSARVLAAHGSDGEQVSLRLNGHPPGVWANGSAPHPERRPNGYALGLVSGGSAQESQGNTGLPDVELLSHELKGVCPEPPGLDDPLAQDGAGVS
Chain of Adenosine receptor A2a (Rattus norvegicus, UniProt P30543) (P30543 whole entry): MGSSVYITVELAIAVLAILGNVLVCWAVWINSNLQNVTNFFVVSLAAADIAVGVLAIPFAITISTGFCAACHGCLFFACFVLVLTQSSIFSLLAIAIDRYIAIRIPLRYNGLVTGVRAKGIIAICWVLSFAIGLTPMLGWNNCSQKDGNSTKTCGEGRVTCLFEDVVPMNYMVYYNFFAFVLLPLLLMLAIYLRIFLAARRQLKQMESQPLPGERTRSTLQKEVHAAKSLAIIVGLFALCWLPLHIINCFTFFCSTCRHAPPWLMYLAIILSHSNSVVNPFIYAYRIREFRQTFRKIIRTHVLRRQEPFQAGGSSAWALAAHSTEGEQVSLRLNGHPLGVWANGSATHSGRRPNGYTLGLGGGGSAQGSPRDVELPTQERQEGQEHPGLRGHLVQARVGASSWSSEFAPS
Chain of Voltage-gated inwardly rectifying potassium channel KCNH2 (Q12809 whole entry): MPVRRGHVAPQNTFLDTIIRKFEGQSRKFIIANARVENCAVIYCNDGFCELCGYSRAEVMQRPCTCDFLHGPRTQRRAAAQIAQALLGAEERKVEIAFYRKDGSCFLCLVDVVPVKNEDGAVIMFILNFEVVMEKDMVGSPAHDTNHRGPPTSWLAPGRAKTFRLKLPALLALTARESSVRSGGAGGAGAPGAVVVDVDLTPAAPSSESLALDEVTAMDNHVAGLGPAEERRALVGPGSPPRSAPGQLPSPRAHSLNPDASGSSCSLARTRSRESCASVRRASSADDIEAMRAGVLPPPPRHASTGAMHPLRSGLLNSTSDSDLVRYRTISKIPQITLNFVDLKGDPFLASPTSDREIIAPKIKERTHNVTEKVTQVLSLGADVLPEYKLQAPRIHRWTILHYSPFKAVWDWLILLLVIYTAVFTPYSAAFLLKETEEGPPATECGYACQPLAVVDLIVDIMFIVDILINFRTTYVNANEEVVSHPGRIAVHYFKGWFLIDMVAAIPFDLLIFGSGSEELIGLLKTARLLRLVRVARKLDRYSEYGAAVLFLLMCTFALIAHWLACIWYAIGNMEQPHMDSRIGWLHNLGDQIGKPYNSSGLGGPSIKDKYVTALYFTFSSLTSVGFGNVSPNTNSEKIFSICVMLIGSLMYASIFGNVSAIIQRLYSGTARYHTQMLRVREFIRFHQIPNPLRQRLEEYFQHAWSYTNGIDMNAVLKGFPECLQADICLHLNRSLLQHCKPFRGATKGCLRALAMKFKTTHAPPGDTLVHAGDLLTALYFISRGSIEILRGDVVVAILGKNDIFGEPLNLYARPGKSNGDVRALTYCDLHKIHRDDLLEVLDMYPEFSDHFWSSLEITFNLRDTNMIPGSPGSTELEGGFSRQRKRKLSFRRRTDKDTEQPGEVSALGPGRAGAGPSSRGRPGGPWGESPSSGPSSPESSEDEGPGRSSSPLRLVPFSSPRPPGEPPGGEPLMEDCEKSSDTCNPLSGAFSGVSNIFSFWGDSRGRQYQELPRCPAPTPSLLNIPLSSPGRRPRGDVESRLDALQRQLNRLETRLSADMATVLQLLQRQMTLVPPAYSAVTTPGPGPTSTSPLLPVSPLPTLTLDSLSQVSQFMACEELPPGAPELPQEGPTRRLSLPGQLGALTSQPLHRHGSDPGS
Chain of Cytochrome P450 3A4 (P08684 whole entry): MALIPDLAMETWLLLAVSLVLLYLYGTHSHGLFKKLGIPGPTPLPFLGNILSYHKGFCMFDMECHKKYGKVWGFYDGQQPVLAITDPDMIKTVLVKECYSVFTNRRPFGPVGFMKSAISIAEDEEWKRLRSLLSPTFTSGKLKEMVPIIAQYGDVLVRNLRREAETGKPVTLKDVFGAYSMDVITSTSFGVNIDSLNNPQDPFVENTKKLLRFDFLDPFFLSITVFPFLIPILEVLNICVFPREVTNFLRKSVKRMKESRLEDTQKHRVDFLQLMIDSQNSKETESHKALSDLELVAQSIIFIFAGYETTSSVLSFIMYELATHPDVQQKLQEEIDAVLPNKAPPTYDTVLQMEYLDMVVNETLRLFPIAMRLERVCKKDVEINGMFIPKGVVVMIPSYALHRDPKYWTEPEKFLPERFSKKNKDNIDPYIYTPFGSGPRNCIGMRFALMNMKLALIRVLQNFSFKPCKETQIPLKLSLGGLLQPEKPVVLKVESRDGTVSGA

SMILES | Ki (Adenosine receptor A2a [1]) [nM] | Ki (Adenosine receptor A1) [nM] | Ratio Ki (Homo sapiens) | Ki (Adenosine receptor A2a [2]) [nM] | Inhibition (Cytochrome P450 3A4) | Inhibition (Cytochrome P450 2D6) | IC50 [3] [nM] | concentration at 2 h [4] [ng/g] | Activity (Rattus norvegicus)
Cc1cc(C)n(-c2cc(NC(=O)CCN3CC[C@H](N(C)C)C3)nc(-c3ccc(C)o3)n2)n1 | 41 | 630 | 263 | 2.4 | – | – | 2280 | 250 | Active
Cc1cc(C)n(-c2cc(NC(=O)CN3CC[C@@H](CN(C)C)C3)nc(-c3ccc(C)o3)n2)n1 | 27.8 | 220 | – | 2.1 | – | – | – | – | –
Cc1cc(C)n(-c2cc(NC(=O)CN3CCN(C)CC3)nc(-c3ccc(C)o3)n2)n1 | 131 | – | 71 | – | Not Active | Not Active | 950 | – | –
Cc1cc(C)n(-c2cc(NC(=O)CC3CCN(C)CC3)nc(-c3ccc(C)o3)n2)n1 | 103 | 1020 | – | 5.4 | – | – | – | – | –
Cc1cc(C)n(-c2cc(NC(=O)CN3CCC[C@H](CN(C)C)C3)nc(-c3ccc(C)o3)n2)n1 | 87 | 890 | 89 | 10 | – | – | – | – | –
CCN[C@@H]1CCN(CC(=O)Nc2cc(-n3nc(C)cc3C)nc(-c3ccc(C)o3)n2)C1 | – | 270 | 71 | 3.8 | – | – | – | – | –
Cc1cc(C)n(-c2cc(NC(=O)CN3CCCN(C)CC3)nc(-c3ccc(C)o3)n2)n1 | 46.7 | 2100 | 210 | 10 | – | – | 285 | – | –
Cc1cc(C)n(-c2cc(NC(=O)CN3CCCOCC3)nc(-c3ccc(C)o3)n2)n1 | 230 | 630 | 105 | 6 | – | – | – | – | –
Cc1cc(C)n(-c2cc(NC(=O)CN3CC[C@H](CN(C)C)C3)nc(-c3ccc(C)o3)n2)n1 | 34 | 550 | – | 11 | – | – | – | – | –
Cc1cc(C)n(-c2cc(NC(=O)CN3CCC[C@@H](CN(C)C)C3)nc(-c3ccc(C)o3)n2)n1 | 14 | 71 | 47 | 1.5 | – | – | – | – | –
Cc1cc(C)n(-c2cc(NC(=O)CN3CCC(CN(C)C)CC3)nc(-c3ccc(C)o3)n2)n1 | 25 | 380 | 131 | 2.9 | – | – | 1670 | – | –

The next lines start with results.

Ki (Adenosine receptor A2a [1]) [nM] | Ki (Adenosine receptor A1) [nM] | Ratio Ki (Homo sapiens) | Ki (Adenosine receptor A2a [2]) [nM] | Inhibition (Cytochrome P450 3A4) | Inhibition (Cytochrome P450 2D6) | SMILES | IC50 [3] [nM] | concentration at 2 h [4] [ng/g] | Activity (Rattus norvegicus)
170 | 540 | 150 | 3.6 | – | – | CC(=O)N1CCN(CC(=O)Nc2cc(-n3nc(C)cc3C)nc(-c3ccc(C)o3)n2)CC1 | – | – | –
– | 2300 | 27 | 86 | – | – | Cc1cc(C)n(-c2cc(NC(=O)CN3CC[C@H](OC(C)C)C3)nc(-c3ccc(C)o3)n2)n1 | – | – | –
270 | 1880 | 171 | 11 | – | – | CCN1CCN(CC(=O)Nc2cc(-n3nc(C)cc3C)nc(-c3ccc(C)o3)n2)CC1 | – | – | –
1600 | 1210 | 81 | 15 | – | – | COC1CCN(CC(=O)Nc2cc(-n3nc(C)cc3C)nc(-c3ccc(C)o3)n2)CC1 | – | – | –
– | 262 | 66 | 4 | – | – | Cc1cc(C)n(-c2cc(NC(=O)CN3CC[C@@H](N(C)C)C3)nc(-c3ccc(C)o3)n2)n1 | – | – | –
43 | 210 | – | 2.1 | – | – | Cc1cc(C)n(-c2cc(NC(=O)CCN(C)C)nc(-c3ccc(C)o3)n2)n1 | – | – | –
155 | 2600 | 591 | 4.4 | – | – | CCN(CC)[C@H]1CCN(CC(=O)Nc2cc(-n3nc(C)cc3C)nc(-c3ccc(C)o3)n2)C1 | – | – | –
430 | 500 | 88 | 5.7 | – | – | Cc1cc(C)n(-c2cc(NC(=O)CN3CCOCC3)nc(-c3ccc(C)o3)n2)n1 | – | – | –
– | 347 | 40 | 8.6 | – | – | Cc1cc(C)n(-c2cc(NC(=O)CN3CCCC3)nc(-c3ccc(C)o3)n2)n1 | – | – | –
160 | 940 | 254 | 3.7 | – | – | Cc1cc(C)n(-c2cc(NC(=O)CN3CC[C@H](N(C)C)C3)nc(-c3ccc(C)o3)n2)n1 | 600 | 1900 | Active
37 | 370 | 148 | 2.5 | – | – | CCN[C@H]1CCN(CC(=O)Nc2cc(-n3nc(C)cc3C)nc(-c3ccc(C)o3)n2)C1 | 420 | – | –
